The values that follow come from PMC10764271 (Saudi Pharmaceutical Journal : SPJ, 2023).

Holding throughout (assay type): cell-based, human
The test system of one assay is MDA-MB-231. As to the kind of experiment: MTT cytotoxicity assay, MDA-MB-231. The method, boiled down:
(§1)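 Cells grown in DMEM with 10 % FBS and 1 % antibiotics (100 U/ml penicillin), seeded at 1.0 × 10^4 cells/well and left 24 h at 37 °C, 5 % CO2. Medium replaced; test compound at 5, 10, 25 and 50 μM for 48 h. MTT (5 mg/mL solution) added for 4 h; formazan dissolved in DMSO; A570 read. Triplicates. % viability versus untreated cells; IC50 from dose–response analysis.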
(Formazan colour is commonly taken as a measure of viable cells.)

A further assay has as its system MCF-7. As to the kind of experiment: MTT cytotoxicity assay, MCF-7. The method, boiled down:
as §1

In another assay the test system is MCF-10A. Briefly: MTT cytotoxicity assay, normal breast cell line MCF-10A. To be noted: read-out: IC50 Values MCF-10A, 48 h. The method, boiled down: as §1
[1] abbreviates: Homo sapiens, MDA-MB-231, 48 h, read-out: IC50 Values MDA-MB-231, MTT, 48 h, ±SD.
The mark [2] stands for this setting: Homo sapiens, MCF7, 48 h, read-out: IC50 Values MCF-7, MTT, 48 h, ±SD.

Like-named read-outs stand apart in the source and are kept apart here.

What is called IC50 is the concentration that inhibits the measured activity by half.

Turning to `N.N.[Cl][Pt][Cl]` [Cisplatin, reference compound], the IC50 in the assay with MDA-MB-231 (read-out: IC50 Values MDA-MB-231, MTT, 48 h, ±SD) was 27 ± 0.8 µM; in the assay with MCF-7 (read-out: IC50 Values MCF-7, MTT, 48 h, ±SD), 24.1 ± 0.8 µM; with MCF-10A (MTT, normal breast cell line, ±SD) it was 64.6 ± 0.5 µM.

In the case of `Oc1ccccc1C=Nc1cccnc1NCc1ccccc1` [H2L^1, 2-((2-(benzylamino)pyridin-3-ylimino)methyl)phenol], the IC50 was 75 ± 0.2 µM in the assay on MDA-MB-231 (setting [1]); 70.9 ± 0.4 µM in the assay on MCF-7 (setting [2]); above 100 µM in the assay on MCF-10A (Homo sapiens, MCF-10A).

Consider `Oc1ccc(Br)cc1C=Nc1cccnc1NCc1ccccc1` [H2L^2, 2-((2-(benzylamino)pyridin-3-ylimino)methyl)-4-bromophenol], for which the IC50 in the assay on MDA-MB-231 (setting [1]) was 81.6 ± 0.6 µM; in the assay on MCF-7 (setting [2]) it was 81.6 ± 0.6 µM; with MCF-10A (Homo sapiens, MCF-10A), above 100 µM.

For the molecule `Oc1ccc2ccccc2c1C=Nc1cccnc1NCc1ccccc1` [H2L^3, 1-((2-(benzylamino)pyridin-3-ylimino)methyl)naphthalen-2-ol], the IC50 was 87.01 ± 0.3 µM in the assay on MDA-MB-231 (setting [1]); 112.4 ± 0.6 µM with MCF-7 (setting [2]); above 100 µM with MCF-10A (Homo sapiens, MCF-10A).

For the molecule `CCN(CC)c1ccc(C=Nc2cccnc2NCc2ccccc2)c(O)c1` [H2L^4, 2-((2-(benzylamino)pyridin-3-ylimino)methyl) −5-(diethylamino)phenol], the IC50 with MDA-MB-231 (setting [1]) was 81.1 ± 0.2 µM; in the assay with MCF-7 (setting [2]) it was 104.6 ± 0.2 µM; in the assay on MCF-10A (Homo sapiens, MCF-10A), above 100 µM.

In the case of `Oc1ccc(Br)cc1C=Nc1cccnc1NC1CCCCC1` [H2L^5, 4-bromo-2-((2-(cyclohexylamino)pyridin-3-ylimino)methyl)phenol], the half-inhibitory concentration (IC50) in the assay with MDA-MB-231 (setting [1]) was 82.2 ± 0.6 µM; with MCF-7 (setting [2]), 88.81 ± 0.81 µM; in the assay on MCF-10A (Homo sapiens, MCF-10A), above 100 µM.

On to `CCN(CC)c1ccc(C=Nc2cccnc2NC2CCCCC2)c(O)c1` [H2L^6, 2-((2-(cyclohexylamino)pyridin-3-ylimino)methyl)-5-(diethylamino)phenol], for which the IC50 with MDA-MB-231 (setting [1]) is 96 ± 0.4 µM; in the assay on MCF-7 (setting [2]) it was 99.6 ± 0.41 µM; in the assay on MCF-10A (Homo sapiens, MCF-10A), above 100 µM.

Turning to `Cc1ccccc1Nc1ncccc1N=Cc1cc(Br)ccc1O` [H2L^7, 2-((2-(o-toluidino)pyridin-3-ylimino)methyl)-4-bromophenol], the concentration for half-maximal inhibition (IC50) with MDA-MB-231 (setting [1]) is 85.1 ± 0.4 µM; in the assay on MCF-7 (setting [2]) it was 88.3 ± 0.51 µM; with MCF-10A (Homo sapiens, MCF-10A), above 100 µM.

For `CCN(CC)c1ccc(C=Nc2cccnc2Nc2ccccc2C)c(O)c1` [H2L^8, 2-((2-(o-toluidino)pyridin-3-ylimino)methyl)-5-(diethylamino)phenol], the IC50 with MDA-MB-231 (setting [1]) was 83.6 ± 0.3 µM; with MCF-7 (setting [2]) it was 88.3 ± 0.3 µM; with MCF-10A (Homo sapiens, MCF-10A), above 100 µM.

As to `O=[N+]([O-])c1cccnc1NCc1ccccc1` [compound 1, N-benzyl-3-nitropyridin-2-amine], the IC50 was 110 ± 0.4 µM with MDA-MB-231 (setting [1]); 122 ± 0.8 µM in the assay on MCF-7 (setting [2]); above 100 µM in the assay with MCF-10A (Homo sapiens, MCF-10A).

Regarding `O=[N+]([O-])c1cccnc1NC1CCCCC1` [compound 2, N-cyclohexyl-3-nitropyridin-2-amine], the IC50 in the assay with MDA-MB-231 (setting [1]) is 110.2 ± 0.3 µM; in the assay with MCF-7 (setting [2]), 118 ± 0.3 µM; with MCF-10A (Homo sapiens, MCF-10A), above 100 µM.

Take `Cc1ccccc1Nc1ncccc1[N+](=O)[O-]` [compound 3, 3-nitro-N-o-tolylpyridin-2-amine]: the IC50 in the assay on MDA-MB-231 (setting [1]) is 112 ± 0.41 µM; in the assay on MCF-7 (setting [2]), 120 ± 0.3 µM; in the assay on MCF-10A (Homo sapiens, MCF-10A) it was above 100 µM.

Consider `Nc1cccnc1NCc1ccccc1` [compound 4, N^2-benzylpyridine-2,3-diamine], for which the IC50 in the assay with MDA-MB-231 (setting [1]) is 108 ± 0.2 µM; in the assay on MCF-7 (setting [2]), 109 ± 0.6 µM; with MCF-10A (Homo sapiens, MCF-10A) it was above 100 µM.

On to `Nc1cccnc1NC1CCCCC1` [compound 5, N^2-cyclohexylpyridine-2,3-diamine], for which the IC50 is 109 ± 0.8 µM in the assay on MDA-MB-231 (setting [1]); 112 ± 0.41 µM with MCF-7 (setting [2]); above 100 µM with MCF-10A (Homo sapiens, MCF-10A).

`Cc1ccccc1Nc1ncccc1N` [compound 6, N^2-o-tolylpyridine-2,3-diamine]: the IC50 in the assay with MDA-MB-231 (setting [1]) is 108 ± 0.2 µM; in the assay on MCF-7 (setting [2]), 112 ± 0.2 µM; in the assay with MCF-10A (Homo sapiens, MCF-10A) it was above 100 µM.
